Data on 22 compounds can be found in ChEMBL document CHEMBL3351268, “Synthesis, biological evaluation, and molecular modeling of new 3-(cyclopentyloxy)-4-methoxybenzaldehyde O-(2-(2,6-dimethylmorpholino)-2-oxoethyl) Oxime (GEBR-7b) related phosphodiesterase 4D (PDE4D) inhibitors” (J Med Chem, 2014).

The inhibition is how much of the control response was suppressed. In general, IC50 refers to the concentration needed to halve the response being measured.

The source made the active and inactive calls. The calls are words filed in the database; no cut-off is given here.

3',5'-cyclic-AMP phosphodiesterase 4A (Homo sapiens), sequence (P27815 whole entry): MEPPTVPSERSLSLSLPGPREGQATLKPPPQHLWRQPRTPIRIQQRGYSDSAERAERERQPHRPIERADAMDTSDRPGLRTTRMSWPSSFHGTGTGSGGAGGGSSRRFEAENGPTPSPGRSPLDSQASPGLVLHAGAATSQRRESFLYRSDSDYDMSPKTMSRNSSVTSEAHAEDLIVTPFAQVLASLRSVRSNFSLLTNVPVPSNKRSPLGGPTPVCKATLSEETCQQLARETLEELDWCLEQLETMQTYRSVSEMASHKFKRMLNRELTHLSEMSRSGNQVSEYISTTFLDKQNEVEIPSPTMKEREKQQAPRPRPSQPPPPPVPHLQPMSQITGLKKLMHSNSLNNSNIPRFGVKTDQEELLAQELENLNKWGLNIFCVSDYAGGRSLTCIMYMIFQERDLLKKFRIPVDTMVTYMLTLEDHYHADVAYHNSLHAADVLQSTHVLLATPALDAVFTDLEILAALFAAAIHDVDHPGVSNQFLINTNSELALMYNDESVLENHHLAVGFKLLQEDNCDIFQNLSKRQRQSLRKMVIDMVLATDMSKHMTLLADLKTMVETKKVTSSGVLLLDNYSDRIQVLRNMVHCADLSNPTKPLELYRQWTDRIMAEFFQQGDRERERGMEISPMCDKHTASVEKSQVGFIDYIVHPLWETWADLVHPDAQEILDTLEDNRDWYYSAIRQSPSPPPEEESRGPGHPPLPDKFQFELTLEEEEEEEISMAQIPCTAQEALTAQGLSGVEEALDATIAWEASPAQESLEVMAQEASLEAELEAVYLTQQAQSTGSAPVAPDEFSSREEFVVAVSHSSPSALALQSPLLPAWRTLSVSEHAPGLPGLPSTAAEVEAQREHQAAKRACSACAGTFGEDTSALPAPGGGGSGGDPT
T1 sequence (Q07343 whole entry): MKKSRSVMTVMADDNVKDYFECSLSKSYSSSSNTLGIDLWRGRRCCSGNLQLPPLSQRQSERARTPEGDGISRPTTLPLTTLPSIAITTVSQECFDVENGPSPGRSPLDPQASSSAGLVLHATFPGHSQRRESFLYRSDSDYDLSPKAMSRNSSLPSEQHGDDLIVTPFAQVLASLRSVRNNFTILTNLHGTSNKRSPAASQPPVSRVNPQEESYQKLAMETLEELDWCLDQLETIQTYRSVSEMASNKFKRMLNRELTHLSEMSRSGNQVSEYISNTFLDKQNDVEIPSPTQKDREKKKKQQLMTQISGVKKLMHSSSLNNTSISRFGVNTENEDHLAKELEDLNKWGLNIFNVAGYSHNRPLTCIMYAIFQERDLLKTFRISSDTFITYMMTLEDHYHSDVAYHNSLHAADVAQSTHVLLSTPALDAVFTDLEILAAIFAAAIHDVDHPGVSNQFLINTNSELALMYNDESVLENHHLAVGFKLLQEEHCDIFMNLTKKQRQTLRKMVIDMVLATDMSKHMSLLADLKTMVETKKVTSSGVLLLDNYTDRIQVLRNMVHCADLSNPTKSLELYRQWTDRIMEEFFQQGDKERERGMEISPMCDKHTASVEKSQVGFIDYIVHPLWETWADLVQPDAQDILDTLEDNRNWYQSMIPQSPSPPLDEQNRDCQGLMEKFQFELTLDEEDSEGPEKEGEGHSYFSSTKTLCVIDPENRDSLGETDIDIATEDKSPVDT

The first data set addresses 3',5'-cyclic-AMP phosphodiesterase 4A (Homo sapiens) (UniProt P27815). The experiment in a line: Inhibition of PDE4A4 (unknown origin) at 10 uM.
Settings: not given
The method, boiled down: (§1)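 Recombinant PDE4 isoform enzyme activity measured with compound at 10 μM, in duplicate; result given as % inhibition relative to control activity. PDE4D3 is recombinant human, expressed in a baculoviral system.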
With `COc1ccc(/C=N/OCC(O)CNN2CC(C)OC(C)C2)cc1OC1CCCC1` (stereo not given), the inhibition was determined as 41%.

`COc1ccc(/C=N/OCC(O)CNN2CCOCC2)cc1OC1CCCC1` (stereo not given) gave an inhibition of 33%.

`COc1ccc(/C=N/N2CCOCC2)cc1OC1CCCC1`: the inhibition was found to be 41%.

The compound `COc1ccc(/C=N/OCC(O)CN2CCC(O)CC2)cc1OC1CCCC1` (stereo not given) yielded an inhibition of 10%.

`COc1ccc(/C=N/N2CC(C)OC(C)C2)cc1OC1CCCC1` (stereo not given): the inhibition amounted to 29%.

The next data set addresses T1, 3',5'-cyclic-AMP phosphodiesterase 4B (Homo sapiens, UniProt Q07343). The experiment in a line: Inhibition of PDE4B2 (unknown origin).
Settings: not given
With `COc1ccc(/C=N/OCC(O)CNN2CC(C)OC(C)C2)cc1OC1CCCC1` (stereo not given), the IC50 worked out at 18000 nM.

As to `COc1ccc(/C=N/N2CCOCC2)cc1OC1CCCC1`, half-maximal inhibition (IC50) was put at 1600 nM.

A further data set is filed under the species Homo sapiens. Put plainly: Selectivity ratio of IC50 PDE4B2 (unknown origin) for to IC50 for ecombinant human PDE4D3 expressed in baculoviral system.
Settings: not given
Consider `COc1ccc(/C=N/OCC(O)CNN2CC(C)OC(C)C2)cc1OC1CCCC1` (stereo not given), for which the Ratio IC50 was found to be 90.

On to `COc1ccc(/C=N/N2CCOCC2)cc1OC1CCCC1`, for which the Ratio IC50 stood at 2.6.

The next data set deals with T2, 3',5'-cyclic-AMP phosphodiesterase 4D (Homo sapiens, UniProt Q08499). Put plainly: Inhibition of recombinant human PDE4D3 expressed in baculoviral system.
T2 sequence (Q08499 whole entry): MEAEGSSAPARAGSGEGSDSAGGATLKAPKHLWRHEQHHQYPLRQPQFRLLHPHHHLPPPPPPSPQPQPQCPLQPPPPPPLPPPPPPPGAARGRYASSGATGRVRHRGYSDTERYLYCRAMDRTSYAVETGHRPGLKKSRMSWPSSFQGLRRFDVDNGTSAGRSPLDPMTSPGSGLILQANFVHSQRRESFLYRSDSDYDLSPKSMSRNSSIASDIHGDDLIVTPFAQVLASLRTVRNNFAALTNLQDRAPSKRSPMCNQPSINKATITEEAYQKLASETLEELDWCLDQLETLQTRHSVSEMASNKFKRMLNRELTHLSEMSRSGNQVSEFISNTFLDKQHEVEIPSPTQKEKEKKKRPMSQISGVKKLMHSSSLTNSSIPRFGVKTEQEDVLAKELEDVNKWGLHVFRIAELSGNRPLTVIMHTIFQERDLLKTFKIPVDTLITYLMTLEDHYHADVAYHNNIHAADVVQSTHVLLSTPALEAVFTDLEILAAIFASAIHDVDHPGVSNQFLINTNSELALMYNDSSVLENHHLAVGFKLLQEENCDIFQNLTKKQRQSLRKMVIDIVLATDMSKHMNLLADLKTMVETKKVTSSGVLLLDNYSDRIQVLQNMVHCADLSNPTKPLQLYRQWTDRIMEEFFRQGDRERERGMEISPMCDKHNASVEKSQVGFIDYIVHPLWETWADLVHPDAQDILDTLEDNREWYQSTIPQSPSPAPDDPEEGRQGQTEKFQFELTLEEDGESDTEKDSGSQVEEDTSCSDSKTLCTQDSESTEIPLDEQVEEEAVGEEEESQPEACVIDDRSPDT
Settings: not given
Summed up: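 Recombinant PDE4 isoform enzyme (PDE4D3: recombinant human, baculoviral expression) tested at five concentrations over 5 × 10−8–10−4 M, in duplicate. IC50 obtained by nonlinear regression of the inhibition curve with Hill equation fitting.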
As for `COc1ccc(/C=N/OCC(O)CNN2CC(C)OC(C)C2)cc1OC1CCCC1` (stereo not given), the half-inhibitory concentration (IC50) is 210 nM.

With `COc1ccc(/C=N/OCC(O)CNN2CCOCC2)cc1OC1CCCC1` (stereo not given), the IC50 amounted to 1260 nM.

With `COc1ccc(/C=N/N2CCOCC2)cc1OC1CCCC1`, the IC50 was determined as 660 nM.

On to `COc1ccc(/C=N/OCC(O)CN2CCC(O)CC2)cc1OC1CCCC1` (stereo not given), for which the IC50 is 1790 nM.

In the case of `COc1ccc(/C=N/N2CC(C)OC(C)C2)cc1OC1CCCC1` (stereo not given), the half-maximal inhibitory concentration (IC50) was determined as 1550 nM.

Tested on in a further data set: not listed separately
The experiment in a line: Cytotoxicity against human HTLA-230 cells at 100 uM after 24 hrs by lactate dehydrogenase release assay. The format is cell-based. The conditions noted are these: htla-230, 24 h. Summed up:
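HTLA human neuronal cells exposed 24 h to 100 μM test compound; cytotoxicity read as lactate-dehydrogenase release.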
The compound `COc1ccc(/C=N/OCC(O)CNN2CC(C)OC(C)C2)cc1OC1CCCC1` (stereo not given) returned an Activity of 0.75%.

`COc1ccc(/C=N/OCC(O)CNN2CCOCC2)cc1OC1CCCC1` (stereo not given) yielded an Activity of 0.01%.

On to `COc1ccc(/C=N/OCC(=O)N2CC(C)OC(C)C2)cc1OC1CCCC1` (stereo not given), for which the Activity is recorded as 0.14%.

`COc1ccc(/C=N/N2CCOCC2)cc1OC1CCCC1` displayed an Activity of 0.04%.

Regarding `COc1ccc(/C=N/OCC(O)CN2CCC(O)CC2)cc1OC1CCCC1` (stereo not given), the Activity is reported as 1.2%.

`COc1ccc(/C=N/N2CC(C)OC(C)C2)cc1OC1CCCC1` (stereo not given) registered an Activity of 0.01%.

For another data set, the target named is T2, 3',5'-cyclic-AMP phosphodiesterase 4D. The experiment in a line: Inhibition of PDE4D3 (unknown origin) at 10 uM.
Settings: not given
The method, boiled down: as §1
For `COc1ccc(/C=N/OCC(O)CNN2CC(C)OC(C)C2)cc1OC1CCCC1` (stereo not given), the inhibition is 80%.

`COc1ccc(/C=N/OCC(O)CNN2CCOCC2)cc1OC1CCCC1` (stereo not given) showed an inhibition of 56%.

`COc1ccc(C(=O)N2CC(C)OC(C)C2)cc1OC1CCCC1` (stereo not given) registered an inhibition of 31%.

For the compound `COc1ccc(/C=N/N2CCOCC2)cc1OC1CCCC1`, the inhibition amounted to 83%.

In turn, `COc1ccc(/C=N/OCC(O)CN2CCC(O)CC2)cc1OC1CCCC1` (stereo not given) registered an inhibition of 65%.

In the case of `COc1ccc(C(=O)NN2CCOCC2)cc1OC1CCCC1`, the inhibition turned out to be 32%.

With `COc1ccc(/C=N/N2CC(C)OC(C)C2)cc1OC1CCCC1` (stereo not given), the inhibition was found to be 75%.

The target is the same in another data set. The experiment in a line: Inhibition of recombinant human PDE4D3 expressed in baculoviral system at 10 uM.
Settings: not given
The method, boiled down: as §1
`COc1ccc(/C=C/C(=O)N2CCOCC2)cc1OC1CCCC1`: the inhibition was found to be 25%.

As for `COc1ccc(/C=N/OCCC(=O)N2CCOCC2)cc1OC1CCCC1`, the inhibition amounted to 49%.

As for `COc1ccc(CCC(=O)N2CCOCC2)cc1OC1CCCC1`, the inhibition turned out to be 7%.

In the case of `COc1ccc(CCC(=O)N2CC(C)OC(C)C2)cc1OC1CCCC1` (stereo not given), the inhibition is 10%.

For the compound `COc1ccc(CCC(=O)N2CCC(O)CC2)cc1OC1CCCC1`, the inhibition came out at 12%.

Regarding `COc1ccc(C(=O)N2CCOCC2)cc1OC1CCCC1`, the inhibition turned out to be 45%.

In the case of `COc1ccc(C(=O)N2CCC(O)CC2)cc1OC1CCCC1`, the inhibition is 20%.

For `COc1ccc(/C=N/OCC(O)CNN2CC(C)OC(C)C2)cc1OC1CCCC1` (stereo not given), the inhibition is 80%.

Take `COc1ccc(/C=C/C(=O)N2CCC(O)CC2)cc1OC1CCCC1`: the inhibition is 22%.

Consider `COc1ccc(/C=N/OCC(O)CNN2CCOCC2)cc1OC1CCCC1` (stereo not given), for which the inhibition worked out at 56%.

For `COc1ccc(/C=C/C(=O)N2CC(C)OC(C)C2)cc1OC1CCCC1` (stereo not given), the inhibition was 16%.

As to `COc1ccc(/C=N/OCCC(=O)N2CC(C)OC(C)C2)cc1OC1CCCC1` (stereo not given), the inhibition was determined as 24%.

In the case of `COc1ccc(/C=N/OCC(CN2CCC(OC(C)=O)CC2)OC(C)=O)cc1OC1CCCC1` (stereo not given), the inhibition came to 12%.

Turning to `COc1ccc(C(=O)N2CC(C)OC(C)C2)cc1OC1CCCC1` (stereo not given), the inhibition was 31%.

Turning to `COc1ccc(/C=N/OCC(=O)N2CCC(O)CC2)cc1OC1CCCC1`, the inhibition stood at 30%.

`COc1ccc(C(=O)NN2CC(C)OC(C)C2)cc1OC1CCCC1` (stereo not given): the inhibition was 0%.

On to `COc1ccc(/C=N/N2CCOCC2)cc1OC1CCCC1`, for which the inhibition turned out to be 83%.

Consider `COc1ccc(/C=N/OCC(O)CN2CCC(O)CC2)cc1OC1CCCC1` (stereo not given), for which the inhibition was determined as 65%.

Take `COc1ccc(C(=O)NN2CCOCC2)cc1OC1CCCC1`: the inhibition stood at 32%.

For the compound `COc1ccc(/C=N/N2CC(C)OC(C)C2)cc1OC1CCCC1` (stereo not given), the inhibition turned out to be 75%.

Tested on in a further data set: not listed separately
The experiment in a line: Genotoxicity against human HTLA-230 cells assessed as phosphorylation of histone H2AX at 100 uM after 24 hrs by Western blot analysis. The format is toxicity, cell-based. The note with it: htla-230, 24 h. A general note: In western blotting, separated proteins are transferred to a membrane and probed.
As to `COc1cc([C@@H]2c3cc4c(cc3[C@@H](O[C@@H]3O[C@@H]5CO[C@@H](C)O[C@H]5[C@H](O)[C@H]3O)[C@H]3COC(=O)[C@H]23)OCO4)cc(OC)c1O` [ETOPOSIDE], the Activity entry is “Toxic”.

Turning to `COc1ccc(/C=N/OCC(O)CNN2CC(C)OC(C)C2)cc1OC1CCCC1` (stereo not given), the Activity result was “Non-toxic”.

Regarding `COc1ccc(/C=N/OCC(O)CNN2CCOCC2)cc1OC1CCCC1` (stereo not given), the Activity result was “Non-toxic”.

As for `COc1ccc(/C=N/OCC(=O)N2CC(C)OC(C)C2)cc1OC1CCCC1` (stereo not given), the Activity result was “Non-toxic”.

`COc1ccc(/C=N/N2CCOCC2)cc1OC1CCCC1`: the Activity result is “Non-toxic”.

On to `COc1ccc(/C=N/OCC(O)CN2CCC(O)CC2)cc1OC1CCCC1` (stereo not given), for which the Activity entry is “Non-toxic”.

Take `COc1ccc(/C=N/N2CC(C)OC(C)C2)cc1OC1CCCC1` (stereo not given): the Activity entry was “Non-toxic”.

The next data set deals with T1, 3',5'-cyclic-AMP phosphodiesterase 4B. The experiment in a line: Inhibition of PDE4B2 (unknown origin) at 10 uM.
Settings: not given
The method, boiled down: as §1
Compound `COc1ccc(/C=N/OCC(O)CNN2CC(C)OC(C)C2)cc1OC1CCCC1` (stereo not given) registered an inhibition of 51%.

With `COc1ccc(/C=N/OCC(O)CNN2CCOCC2)cc1OC1CCCC1` (stereo not given), the inhibition is 34%.

Compound `COc1ccc(/C=N/N2CCOCC2)cc1OC1CCCC1` returned an inhibition of 62%.

Compound `COc1ccc(/C=N/OCC(O)CN2CCC(O)CC2)cc1OC1CCCC1` (stereo not given) showed an inhibition of 5%.

In turn, `COc1ccc(/C=N/N2CC(C)OC(C)C2)cc1OC1CCCC1` (stereo not given) yielded an inhibition of 47%.

For a further data set, the target named is T2, 3',5'-cyclic-AMP phosphodiesterase 4D. Put plainly: Inhibition of PDE4D2 (unknown origin) at 10 uM.
Settings: not given
Compound `COc1ccc(/C=N/OCC(O)CNN2CC(C)OC(C)C2)cc1OC1CCCC1` (stereo not given) gave an inhibition of 74%.

`COc1ccc(C(=O)N2CC(C)OC(C)C2)cc1OC1CCCC1` (stereo not given) displayed an inhibition of 9%.

Compound `COc1ccc(/C=N/N2CCOCC2)cc1OC1CCCC1` returned an inhibition of 62%.

Consider `COc1ccc(C(=O)NN2CCOCC2)cc1OC1CCCC1`, for which the inhibition worked out at 32%.

In turn, `COc1ccc(/C=N/N2CC(C)OC(C)C2)cc1OC1CCCC1` (stereo not given) gave an inhibition of 53%.

The target is the same in the next data set. Put plainly: Inhibition of PDE4D3 in human HTLA230 cells assessed as accumulation of intracellular cAMP pretreated at 100 uM for 10 min before forskolin addition measured after 20 mins by enzyme immunoassay. The format is cell-based.
Settings: not given
Summed up: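 cAMP accumulation in HTLA cells treated 30 min with compound. Where indicated, forskolin was added during the last 20 min to raise basal cAMP. Intracellular cAMP measured by cAMP-specific enzymatic immunoassay.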
Turning to `COc1ccc(/C=N/OCC(O)CN2CCC(O)CC2)cc1OC1CCCC1` (stereo not given), the inhibition entry is “Active”.

The target is the same in a further data set. The experiment in a line: Inhibition of PDE4D1 (unknown origin) at 10 uM.
Settings: not given
As for `COc1ccc(/C=N/OCC(O)CNN2CC(C)OC(C)C2)cc1OC1CCCC1` (stereo not given), the inhibition stood at 65%.

On to `COc1ccc(C(=O)N2CC(C)OC(C)C2)cc1OC1CCCC1` (stereo not given), for which the inhibition amounted to 18%.

On to `COc1ccc(/C=N/N2CCOCC2)cc1OC1CCCC1`, for which the inhibition worked out at 75%.

`COc1ccc(C(=O)NN2CCOCC2)cc1OC1CCCC1`: the inhibition was found to be 49%.

`COc1ccc(/C=N/N2CC(C)OC(C)C2)cc1OC1CCCC1` (stereo not given) gave an inhibition of 68%.
